≈ marks a conversion by molar mass, not a printed value. Calls of active or inactive are those of the source. No cut-off for these calls is given here.

The test system of data set [1] is Mycobacterium tuberculosis. The data set is described as follows: Antitubercular activity against Mycobacterium tuberculosis H37Rv assessed as inhibition of bacterial growth incubated for 7 days by REMA method. In kind it is functional.
In another data set the test system is Mycobacterium marinum. The following applies: ATCC BAA-535, time 3.0 weeks.
A short description of data set [2]: Cytotoxicity against human THP-1 cells assessed as reduction in cell viability measured after 72 hrs by MTT assay. In kind it is toxicity, cell-based. Put shortly: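 THP-1 monocytes were differentiated to macrophages with PMA 100 ng/mL for 72 h. They were then exposed to compounds at 1, 10, 50 and 100 μM for 72 h, each tested twice. MTT at 1 mg/mL in RPMI with 5% FBS was added for 2 h at 37 °C; formazan was dissolved in DMSO and read at 570 nm. Viability is given as % of control; IC50 from non-linear regression.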
For orientation: Tetrazolium assays rely on reduction of a dye to a coloured formazan, in cell work by metabolically active cells.

Where [3] appears, read: Mycobacterium tuberculosis, H37Rv, 168 h, time 7 day, read-out: MIC90.

As usually defined, the MIC90 is an inhibitory concentration at the 90% level, which refers to growth in some studies and to a panel of isolates in others. As to `Cc1ccc2nc(NC(=O)c3cc(C(=O)Nc4ccc(O)cc4)no3)sc2c1`, the MIC90 result (in data set [1] (time 7.0 day); in the data set with Mycobacterium marinum) was “inactive” in each case.

By IC50 is commonly meant the point on the concentration scale where inhibition reaches its midpoint. For `Cc1ccc(Nc2nc(-c3cc(C(=O)N4CCCC4)no3)cs2)cc1`, in data set [1] (setting [3]), the MIC90 was over 20 µg/mL. In addition, the half-inhibitory concentration (IC50) at 72 h in data set [2] is over 100 µg/mL.

As for `O=C(Nc1cccc(O)c1)c1cc(C(=O)Nc2nc3ccccc3s2)on1`, the MIC90 result (in data set [1] (time 7.0 day); in the data set on Mycobacterium marinum) was “inactive” each time.

`Cc1ccc(Nc2nc(-c3cc(C(=O)Nc4cc(C)cc(C)c4)no3)cs2)cc1`: the MIC90 in data set [1] (setting [3]) is over 20 µg/mL.

Turning to `CN[C@@H]1[C@H](O[C@H]2[C@H](O[C@H]3[C@H](O)[C@@H](O)[C@H](N=C(N)N)[C@@H](O)[C@@H]3N=C(N)N)O[C@@H](C)[C@]2(O)C=O)O[C@@H](CO)[C@H](O)[C@H]1O` [STREPTOMYCIN], the MIC90 in data set [1] (setting [3]) stood at 0.25 µg/mL (≈ 0.43 µM).

Take `Cc1ccc(Nc2nc(-c3cc(C(=O)Nc4ccccc4)no3)cs2)cc1O`: the MIC90 in data set [1] (setting [3]) was found to be 2.5 µg/mL (≈ 6.37 µM). Moreover, the half-maximal inhibitory concentration (IC50) at 72 h in data set [2] was over 100 µg/mL.

Consider `O=C(Nc1ccccc1)c1cc(-c2csc(Nc3cc(Cl)cc(Cl)c3)n2)on1`, for which the MIC90 in data set [1] (setting [3]) is over 20 µg/mL.

For `Cc1cccc(NC(=O)c2cc(C(=O)Nc3nc4ccc(C)cc4s3)on2)c1`, the MIC90 entry (in data set [1] (time 7.0 day); with Mycobacterium marinum) was “inactive” each time.

With `Cc1ccc(Nc2nc(-c3cc(C(=O)Nc4ncc(C)s4)no3)cs2)cc1`, in data set [1] (setting [3]), the MIC90 was over 20 µg/mL.

Consider `O=C(Nc1ccccn1)c1cc(-c2csc(Nc3ccc(CO)cc3)n2)on1`, for which the MIC90 in data set [1] (setting [3]) was over 20 µg/mL.

Regarding `Cc1ccc(Nc2nc(-c3cc(C(=O)Nc4ncccc4C)no3)cs2)cc1`, in data set [1] (setting [3]), the MIC90 is over 20 µg/mL.

In the case of `O=C(Nc1ccccc1)c1cc(-c2csc(Nc3cc(F)cc(F)c3)n2)on1`, the MIC90 in data set [1] (setting [3]) was over 20 µg/mL.

Consider `Cc1ccc(Nc2nc(-c3cc(C(=O)Nc4ccccn4)no3)cs2)c(O)c1`, for which, in data set [1] (setting [3]), the MIC90 is over 20 µg/mL.

As for `Cc1cc(C)cc(Nc2nc(-c3cc(C(=O)Nc4ccccn4)no3)cs2)c1`, the MIC90 in data set [1] (setting [3]) was over 20 µg/mL.

With `CCOc1cccc(NC(=O)c2cc(-c3csc(Nc4ccc(C)cc4)n3)on2)c1`, the MIC90 in data set [1] (setting [3]) was over 20 µg/mL.

Turning to `O=C(Nc1ccccn1)c1cc(-c2csc(Nc3cc(Cl)cc(Cl)c3)n2)on1`, the MIC90 in data set [1] (setting [3]) was over 20 µg/mL.

`Cc1ccc(NC(=O)c2cc(-c3csc(Nc4ccc(C)cc4)n3)on2)cc1`: the MIC90 in data set [1] (setting [3]) worked out at 1 µg/mL (≈ 2.56 µM). Moreover, the 50% inhibitory concentration (IC50) at 72 h in data set [2] came to 47.5 µg/mL (≈ 122 µM).

Turning to `Cc1ccc(Nc2nc(-c3cc(C(=O)Nc4ccc(C)cc4Cl)no3)cs2)cc1`, the MIC90 in data set [1] (setting [3]) was over 20 µg/mL.

As to `Cc1ccc(Nc2nc(-c3cc(C(=O)Nc4cccc(C(F)(F)F)c4)no3)cs2)cc1`, the MIC90 in data set [1] (setting [3]) was over 20 µg/mL.

`NNC(=O)c1ccncc1` [ISONIAZID]: the MIC90 in data set [1] (time 7 day) was determined as 0.025 µg/mL (≈ 0.182 µM).

Regarding `Cc1ccc(Nc2nc(-c3cc(C(=O)Nc4ccnnc4)no3)cs2)cc1`, the MIC90 in data set [1] (setting [3]) is over 20 µg/mL.

Consider `Cc1ccc(Nc2nc(-c3cc(C(=O)NCc4cccs4)no3)cs2)cc1`, for which the MIC90 in data set [1] (setting [3]) is over 20 µg/mL.

Regarding `Cc1ccc(Nc2nc(-c3cc(C(=O)Nc4cccnc4)no3)cs2)cc1`, in data set [1] (setting [3]), the MIC90 amounted to 10 µg/mL (≈ 26.5 µM).

Turning to `Cc1ccc(Nc2nc(-c3cc(C(=O)Nc4ccccc4F)no3)cs2)cc1`, in data set [1] (setting [3]), the MIC90 was 1 µg/mL (≈ 2.54 µM). Further, in data set [2], the IC50 at 72 h amounted to 33.9 µg/mL (≈ 85.9 µM).

For the molecule `O=C(Nc1ccccc1)c1cc(-c2csc(Nc3ccc(CO)cc3)n2)on1`, the MIC90 in data set [1] (setting [3]) is over 20 µg/mL.

In the case of `CCOC(=O)c1cc(-c2cccc(Nc3ccc(C)cc3)n2)on1`, in data set [1] (setting [3]), the MIC90 stood at 1.25 µg/mL (≈ 3.87 µM). The IC50 at 72 h in data set [2] was over 100 µg/mL.

For `Cc1ccc(Nc2nc(-c3cc(C(=O)Nc4ccccc4O)no3)cs2)cc1`, in data set [1] (setting [3]), the MIC90 amounted to 0.5 µg/mL (≈ 1.27 µM). Also, in data set [2], the IC50 at 72 h is 53.1 µg/mL (≈ 135 µM).

For the molecule `Cc1ccc(Nc2nc(-c3cc(C(=O)Nc4ccc(Cl)cc4)no3)cs2)cc1`, the MIC90 in data set [1] (setting [3]) is over 40 µg/mL.

With `Cc1ccc(Nc2nc(-c3cc(C(=O)Nc4nccs4)no3)cs2)cc1`, the MIC90 in data set [1] (setting [3]) is over 40 µg/mL.

As for `O=C(Nc1ccccn1)c1cc(-c2csc(Nc3cc(F)cc(F)c3)n2)on1`, in data set [1] (setting [3]), the MIC90 is over 20 µg/mL.

For `Cc1ccc(Nc2nc(-c3cc(C(=O)Nc4ccc(C)cc4C)no3)cs2)cc1`, the MIC90 in data set [1] (setting [3]) is over 20 µg/mL.

On to `Cc1ccc(Nc2nc(-c3cc(C(=O)Nc4ccccn4)no3)co2)cc1`, for which the MIC90 in data set [1] (setting [3]) worked out at 2.5 µg/mL (≈ 6.92 µM). Also, the concentration for half-maximal inhibition (IC50) at 72 h in data set [2] came to 70.9 µg/mL (≈ 196 µM).

(Values after ChEMBL document CHEMBL5335768, “Expanding the knowledge around antitubercular 5-(2-aminothiazol-4-yl)isoxazole-3-carboxamides: Hit-to-lead optimization and release of a novel antitubercular chemotype via scaffold derivatization” (Eur J Med Chem, 2023).)
